# Assay results: ChEMBL document CHEMBL4334452, “Monosaccharide Analogues of Anticancer Peptide R-Lycosin-I: Role of Monosaccharide Conjugation in Complexation and the Potential of Lung Cancer Targeting and Therapy” (J Med Chem, 2019)
# Active and inactive are the calls of the source. The rule behind the calls is not given here. *1 amine or outer side, *2 acyl side, *3 side chain or, on linkers, in order; H or OH if unused. Where a SMILES comes first, the peptide text is derived from it. The star is where a group is joined. NH(CH2)3O(βDGlc) = OC[C@H]1O[C@@H](OCCCN*)[C@H](O)[C@@H](O)[C@@H]1O; Glutaryl = O=C(CCCC(=O)[*:2])[*:1]
# Experiments:
# A549 [1] = assay: Induction of mitochondrial membrane disruption in human A549 cells assessed as increase in cytochrome C level in cytoplasm at 15 uM measured after 24 hrs by immunofluorescence assay; type: functional, cell-based
# Procedure, shortened: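 A549 cells given 15 µM peptide for 24 h, permeabilized 2 min with 0.5% Triton X-100 and blocked 30 min in 10% sheep serum/PBS. Anti-CytC (1:100) applied 2 h at RT, then fluorescent goat anti-mouse secondary (1:200) for 1 h. Confocal imaging; untreated cells served as control.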
# A549 [2] = assay: Induction of apoptosis in human A549 cells assessed as appearance of apoptotic bodies at 15 uM measured after 24 hrs by scanning electron microscopic analysis; type: functional, cell-based
# HEK-293T = assay: Cytotoxicity against HEK293T cells assessed as reduction in cell viability measured after 24 hrs by CCK8 assay; type: cell-based, Homo sapiens; details: Homo sapiens, HEK-293T
# Procedure, shortened: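 Cells (A549, H460, H1437, PC-3, HGC-27, MDA-MB-231, HEK-293T, L-02) seeded at about 2×10^3/well and grown overnight. Treated 24 h with a peptide concentration series in serum-free medium. Viability by CCK-8; IC50 taken as 50% inhibition versus untreated cells. Average of three experiments, each in triplicate.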
# A549 [3] = assay: Induction of apoptosis in human A549 cells assessed as viable cells at 8 uM measured after 4 hrs by Annexin V-FITC/propidium iodide staining-based flow cytometry (reference value: 95.4%); type: functional; details: A549, 4 h, read-out: Activity
# Procedure, shortened: (§1)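 A549 cells grown 24 h, trypsinized, then resuspended in medium with 8 µM peptide for 4 h at 37 °C. Cells washed with cold PBS, stained with Annexin V-FITC/PI, and analysed by flow cytometry.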
# A549 [4] = assay: Induction of apoptosis in human A549 cells assessed as late apoptotic cells at 8 uM measured after 4 hrs by Annexin V-FITC/propidium iodide staining-based flow cytometry (reference value: 3.61%); type: functional; procedure, shortened: as §1
# A549 [5] = assay: Induction of apoptosis in human A549 cells assessed as necrotic cells at 8 uM measured after 4 hrs by Annexin V-FITC/propidium iodide staining-based flow cytometry (reference value: 0.51%); type: functional; procedure, shortened: as §1
# [6] = target: T1, Solute carrier family 2, facilitated glucose transporter member 1 (Homo sapiens) (UniProt P11166); assay: Binding affinity to GLUT1 in human A549 cells assessed as cytotoxicity by measuring cell viability at 12.5 uM measured after 2 hrs in absence of GLUT1 inhibitor STF-31 by CCK8 assay relative to control; type: cell-based
# T1 sequence (whole entry): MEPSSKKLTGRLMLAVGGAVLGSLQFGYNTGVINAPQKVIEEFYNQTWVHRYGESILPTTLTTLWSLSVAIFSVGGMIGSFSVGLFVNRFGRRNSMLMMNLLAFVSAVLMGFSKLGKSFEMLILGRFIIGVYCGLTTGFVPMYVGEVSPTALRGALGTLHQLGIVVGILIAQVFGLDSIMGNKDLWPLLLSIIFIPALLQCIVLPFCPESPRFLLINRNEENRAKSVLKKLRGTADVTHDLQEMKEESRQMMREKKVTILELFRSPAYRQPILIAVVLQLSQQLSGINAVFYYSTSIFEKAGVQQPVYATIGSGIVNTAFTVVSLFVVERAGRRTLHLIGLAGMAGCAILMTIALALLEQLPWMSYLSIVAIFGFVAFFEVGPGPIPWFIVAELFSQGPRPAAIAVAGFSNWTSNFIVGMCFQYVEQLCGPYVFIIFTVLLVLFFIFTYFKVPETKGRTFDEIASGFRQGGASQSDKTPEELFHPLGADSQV
# Procedure, shortened: (§2)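 A549 cells at 2×10^3/well, grown overnight, then preincubated 4 h in F12K/10% FBS with or without STF-31 (1 µM final). […] Incubated a further 2 h at 37 °C; viability by CCK-8.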
# [7] = target: T1, Solute carrier family 2, facilitated glucose transporter member 1 (Homo sapiens); assay: Binding affinity to GLUT1 in human A549 cells assessed as cytotoxicity by measuring cell viability at 12.5 uM measured after 2 hrs in presence of GLUT1 inhibitor STF-31 by CCK8 assay relative to control; type: cell-based; procedure, shortened: as §2
# A549 [8] = assay: Induction of morphological changes in human A549 cells assessed as cell shrinkage at 15 uM measured after 24 hrs by scanning electron microscopic analysis; type: functional, cell-based
# A549 [9] = assay: Induction of morphological changes in 3D spheroids of human A549 cells assessed as disruption of cell morphology at 30 uM treated every 2 days for 6 days measured every 3 days during compound dosing by microscopic analysis; type: functional, cell-based
# Procedure, shortened: (§3)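 A549 3D spheroids, one per well, in 10% medium with peptide at 30 µM final. Dosed at day 0, then re-added at days 2 and 4, for 6 days total. Spheroids washed thrice, then imaged and sized at days 0, 3 and 6. Viability read by CCK-8.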
# A549 [10] = assay: Induction of morphological changes in 3D spheroids of human A549 cells assessed as reduction in spheroid volume at 30 uM treated every 2 days for 6 days measured every 3 days during compound dosing by microscopic analysis; type: functional, cell-based; procedure, shortened: as §3
# [11] = target: T1, Solute carrier family 2, facilitated glucose transporter member 1 (Homo sapiens); assay: Binding affinity to GLUT1 in 3D spheroids of human A549 cells assessed as cytotoxicity by measuring reduction in cell viability at 30 uM treated every 2 days for 6 days by CCK8 assay; type: cell-based; procedure, shortened: as §3
# [12] = target: T1, Solute carrier family 2, facilitated glucose transporter member 1 (Homo sapiens); assay: Binding affinity to GLUT1 in human A549 cells harboring luciferase gene assessed as cytotoxicity by measuring reduction in cell viability after 24 hrs by CCK8 assay; type: cell-based
# [13] = Drug uptake in tumor of Balb/c nu/nu mouse xenografted with human A549 cells expressing luciferase gene at 9 mg/kg, ip measured after 6 hrs by fluorescence assay; type: ADME, organism-based, Neoplasm; details: in vivo
# [14] = Drug uptake in tumor of Balb/c nu/nu mouse xenografted with human A549 cells expressing luciferase gene at 3 mg/kg administered intratumorally measured after 6 hrs by fluorescence assay; type: ADME, organism-based, Neoplasm; details: in vivo, other
# [15] = Drug uptake in spleen of Balb/c nu/nu mouse xenografted with human A549 cells expressing luciferase gene at 9 mg/kg, ip measured after 6 hrs by fluorescence assay; type: ADME, organism-based; details: in vivo
# [16] = Drug uptake in spleen of Balb/c nu/nu mouse xenografted with human A549 cells expressing luciferase gene at 3 mg/kg administered intratumorally measured after 6 hrs by fluorescence assay; type: ADME, organism-based; details: in vivo, other
# [17] = Drug uptake in liver of Balb/c nu/nu mouse xenografted with human A549 cells expressing luciferase gene at 3 mg/kg administered intratumorally measured after 6 hrs by fluorescence assay; type: ADME, organism-based; details: in vivo, other
# A549 [18] = assay: Antitumor activity against human A549 cells expressing luciferase gene xenografted in Balb/c nu/nu mouse assessed as reduction in tumor volume at 3 mg/kg administered intratumorally every 3 days for four times measured on day 12 by bioluminescent imaging analysis; type: functional, organism-based
# Procedure, shortened: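 Male BALB/c nu/nu mice, 4-6 weeks old, with subcutaneous A549-luciferase xenografts. Treatment began when tumors reached 100-200 mm³, five per group. Peptide was injected intratumorally at 3 mg/kg in 100 µL every 3 days for 4 doses; 100 µL PBS was the control. Bioluminescent imaging on day 12, with tumor size and body weight monitored.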
# [19] = target: T1, Solute carrier family 2, facilitated glucose transporter member 1 (Homo sapiens); assay: Binding affinity to GLUT1 in human A549 cells assessed as cytotoxicity by measuring reduction in cell viability at 40 umol/L measured up to 48 hrs in presence of 10% serum by CCK8 assay relative to control; type: cell-based
SMILES,Activity (A549 [1]),Activity (A549 [2]),IC50 (HEK-293T) [µM],viability at 8 µM (A549 [3]) [%],Activity (A549 [4]) [%],Activity (A549 [5]) [%],Activity [6] [%],Activity [7] [%],Activity (A549 [8]),Activity (A549 [9]),Activity (A549 [10]),Activity [11],Activity [12],Drug uptake [13],Drug uptake [14],Drug uptake [15],Drug uptake [16],Drug uptake [17],Activity (A549 [18]),Activity [19] [%]
CC[C@H](C)[C@H](NC(=O)[C@H](Cc1ccccc1)NC(=O)[C@H](CCCNC(=N)N)NC(=O)[C@H](C)NC(=O)[C@@H](NC(=O)[C@H](CO)NC(=O)[C@H](CCCNC(=N)N)NC(=O)[C@H](CCSC)NC(=O)[C@H](C)NC(=O)[C@H](CCCNC(=N)N)NC(=O)[C@H](Cc1ccccc1)NC(=O)[C@H](Cc1c[nH]c2ccccc12)NC(=O)CNC(=O)[C@H](CCCNC(=N)N)NC(=O)CCCC(=O)NCCCO[C@@H]1O[C@H](CO)[C@@H](O)[C@H](O)[C@H]1O)[C@@H](C)CC)C(=O)N[C@@H](C)C(=O)N[C@@H](CCCNC(=N)N)C(=O)N[C@@H](CCC(=O)O)C(=O)N[C@@H](CCCNC(=N)N)C(=O)N[C@@H](CC(C)C)C(=O)N[C@@H](CCCNC(=N)N)C(=O)N[C@@H](CCC(=O)O)C(=O)N[C@@H](Cc1cnc[nH]1)C(=O)N[C@@H](CC(C)C)C(=O)O ({NH(CH2)3O(βDGlc)-Glutaryl}-RGWFRAMRSIARFIARERLREHL-OH),Active,Active,37.4,59.8,38.49,0.57,54,40,Active,Active,Active,Active,Active,Active,Active,Active,Active,Active,Active,80
CC[C@H](C)[C@H](NC(=O)[C@H](Cc1ccccc1)NC(=O)[C@H](CCCNC(=N)N)NC(=O)[C@H](C)NC(=O)[C@@H](NC(=O)[C@H](CO)NC(=O)[C@H](CCCNC(=N)N)NC(=O)[C@H](CCSC)NC(=O)[C@H](C)NC(=O)[C@H](CCCNC(=N)N)NC(=O)[C@H](Cc1ccccc1)NC(=O)[C@H](Cc1c[nH]c2ccccc12)NC(=O)CNC(=O)[C@@H](N)CCCNC(=N)N)[C@@H](C)CC)C(=O)N[C@@H](C)C(=O)N[C@@H](CCCNC(=N)N)C(=O)N[C@@H](CCC(=O)O)C(=O)N[C@@H](CCCNC(=N)N)C(=O)N[C@@H](CC(C)C)C(=O)N[C@@H](CCCNC(=N)N)C(=O)N[C@@H](CCC(=O)O)C(=O)N[C@@H](Cc1cnc[nH]1)C(=O)N[C@@H](CC(C)C)C(=O)O (H-RGWFRAMRSIARFIARERLREHL-OH),Active,Active,25.8,88.8,9.87,0.75,–,–,Active,Active,Active,Active,Active,–,–,Active,Active,Active,Active,–
